Laboratory results: ChEMBL document CHEMBL3272173, “Synthesis and biological activity of peptide antagonists of luliberin (luteinizing hormone-releasing hormone)” (J Med Chem, 1979)
Values joined by “and” are separate entries in the source; they are usually repeats but may differ in a detail not shown here. Identical values can stand only once. Peptide text beside a SMILES is read from it. * marks the point of attachment. Cbz = O=C(OCc1ccccc1)*; Boc = CC(C)(C)OC(=O)*; NHBn = c1ccc(CN*)cc1; Bn = c1ccc(C*)cc1

Assays:
[1] = target: T1, Gonadotropin-releasing hormone receptor (Rattus norvegicus) (UniProt P30969); assay: In vitro antagonist activity at GNRHR in CD rat anterior pituitary gland assessed as inhibition of LH-RH-stimulated LH release at compound to LH-RH molar ratio of 10000 after 4 hrs by radioimmunoassay; settings: concentration not given here
T1 sequence (whole entry): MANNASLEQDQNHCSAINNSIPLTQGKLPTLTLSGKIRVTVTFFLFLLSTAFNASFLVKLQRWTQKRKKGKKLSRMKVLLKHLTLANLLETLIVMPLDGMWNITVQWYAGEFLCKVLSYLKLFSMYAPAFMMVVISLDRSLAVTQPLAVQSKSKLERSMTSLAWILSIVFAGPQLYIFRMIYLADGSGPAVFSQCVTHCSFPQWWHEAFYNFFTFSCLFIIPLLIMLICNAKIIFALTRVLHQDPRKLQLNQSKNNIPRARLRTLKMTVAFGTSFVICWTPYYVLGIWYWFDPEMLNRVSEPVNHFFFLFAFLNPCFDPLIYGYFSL
Outline: (§1)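 Anterior pituitaries from diestrus CD rats (200-250 g) were dissociated enzymatically (collagenase, hyaluronidase, then Viokase). Cells were cultured 4 days at 1.67 × 10^5 cells/mL in DME with 10% horse serum and 2.5% fetal calf serum, then washed serum-free. Duplicate cultures received LH-RH (2-5 × 10^-10 M) with a single analogue concentration in serum-free DME for 4 h at 37 °C. LH in the medium was measured by RIA and reported as % inhibition of LH-RH-stimulated release.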

Rattus norvegicus [2] = assay: Antiovulatory activity in CD rat assessed as blockade of ovulation at 1 mg, sc administered as six doses at 1200, 1230, 1300, 1350, 1400 and 1450 hrs during proestrus stage measured during estrus stage by dissecting microscopic analysis; assay type: functional
Outline: (§2)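 Cycling Charles River CD rats were given six subcutaneous injections of analogue in 0.1 mL propylene glycol on the afternoon of proestrus, and controls received vehicle alone. Rats were killed the next morning (estrus). Ovulating animals were scored and ova in the oviducts were counted under a dissecting microscope.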

Rattus norvegicus [3] = assay: Antiovulatory activity in sc dosed CD rat assessed as blockade of ovulation administered as six doses at 1200, 1230, 1300, 1350, 1400 and 1450 hrs during proestrus stage measured during estrus stage by dissecting microscopic analysis; assay type: functional; outline: as §2
[4] = target: T1, Gonadotropin-releasing hormone receptor (Rattus norvegicus); assay: In vitro antagonist activity at GNRHR in CD rat anterior pituitary gland assessed as inhibition of LH-RH-stimulated LH release at compound to LH-RH molar ratio of 2800 after 4 hrs by radioimmunoassay; settings: concentration not given here; outline: as §1
[5] = target: T1, Gonadotropin-releasing hormone receptor (Rattus norvegicus); assay: In vitro antagonist activity at GNRHR in CD rat anterior pituitary gland assessed as ratio of molar concentration of compound to LH-RH for inhibition of LH-RH-stimulated LH release after 4 hrs by radioimmunoassay
Outline: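 Monolayers were cultured 4 days from dissociated anterior pituitary cells of diestrus CD rats. They were exposed in duplicate to LH-RH (2-5 × 10^-10 M) plus multiple analogue concentrations in serum-free DME for 4 h at 37 °C. LH in the medium was measured by radioimmunoassay. The ED50 molar ratio is the analogue:LH-RH molar ratio giving 50% inhibition of LH-RH-stimulated LH release.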

[6] = target: T1, Gonadotropin-releasing hormone receptor (Rattus norvegicus); assay: In vitro antagonist activity at GNRHR in CD rat anterior pituitary gland assessed as inhibition of LH-RH-stimulated LH release at compound to LH-RH molar ratio of 100 after 4 hrs by radioimmunoassay; settings: concentration not given here; outline: as §1
[7] = target: T1, Gonadotropin-releasing hormone receptor (Rattus norvegicus); assay: In vitro antagonist activity at GNRHR in CD rat anterior pituitary gland assessed as inhibition of LH-RH-stimulated LH release at compound to LH-RH molar ratio of 20 after 4 hrs by radioimmunoassay; settings: concentration not given here; outline: as §1
[8] = target: T1, Gonadotropin-releasing hormone receptor (Rattus norvegicus); assay: In vitro antagonist activity at GNRHR in CD rat anterior pituitary gland assessed as inhibition of LH-RH-stimulated LH release at compound to LH-RH molar ratio of 200 after 4 hrs by radioimmunoassay; settings: concentration not given here; outline: as §1

Molecule | inhibition [1] [%] | inhibition (INH) (Rattus norvegicus [2]) [%] | ED50 (Rattus norvegicus [3]) [mg] | ED50 [5] [molar ratio] | other results
CC(C)C[C@H](NC(=O)CNC(=O)[C@H](Cc1ccc(O)cc1)NC(=O)[C@H](CO)NC(=O)[C@H](Cc1c[nH]c2ccccc12)NC(=O)OCc1ccccc1)C(=O)N[C@@H](CCCNC(=N)N)C(=O)N1CCC[C@H]1C(=O)NCC(N)=O.Cl (HELM PEPTIDE1{[O=C(OCc1ccccc1)[*:2]].W.S.Y.G.L.R.P.G.[am]}$$$$V2.0) | 68 | 20 | >1 |  | 
H-WSYGLRPG-NH2 | 15 |  |  |  | 
CC(C)C[C@H](NC(=O)CNC(=O)[C@H](Cc1ccc(O)cc1)NC(=O)[C@H](CO)NC(=O)[C@H](Cc1c[nH]c2ccccc12)NC(=O)[C@@H](Cc1ccccc1)NC(=O)OCc1ccccc1)C(=O)N[C@@H](CCCNC(=N)N)C(=O)N1CCC[C@H]1C(=O)NCC(N)=O.Cl |  | 0 | >1 |  | inhibition [4]: 76%
CCNC(=O)[C@@H]1CCCN1C(=O)[C@H](CCCNC(=N)N)NC(=O)[C@H](CC(C)C)NC(=O)CNC(=O)[C@H](Cc1ccc(O)cc1)NC(=O)[C@H](CO)NC(=O)[C@H](Cc1c[nH]c2ccccc12)NC(=O)[C@H](COCc1ccccc1)NC(=O)OC(C)(C)C (Boc-S(Bn)WSYGLRP-NHEt) |  |  |  |  | inhibition [4]: 40%
CC(C)C[C@H](NC(=O)CNC(=O)[C@H](Cc1ccc(O)cc1)NC(=O)[C@H](CO)NC(=O)[C@H](Cc1c[nH]c2ccccc12)NC(=O)[C@@H]1CCC(=O)N1)C(=O)N[C@@H](CCCNC(=N)N)C(=O)N1CCC[C@H]1C(=O)NCC(N)=O (HELM PEPTIDE1{[Glp].W.S.Y.G.L.R.P.G.[am]}$$$$V2.0) | 60 |  |  |  | 
CCNC(=O)[C@@H]1CCCN1C(=O)[C@H](CCCNC(=N)N)NC(=O)[C@H](CC(C)C)NC(=O)[C@@H](CCCNC(=N)N)NC(=O)[C@H](Cc1ccc(O)cc1)NC(=O)[C@H](CO)NC(=O)[C@H](Cc1c[nH]c2ccccc12)NC(=O)[C@H](CCC(N)=O)NC(=O)OCc1ccccc1.Cl |  | 0 | >1 | 20 | inhibition [4]: 86%
CCNC(=O)[C@@H]1CCCN1C(=O)[C@H](CCCNC(=N)N)NC(=O)[C@H](CC(C)C)NC(=O)CNC(=O)[C@H](Cc1ccc(O)cc1)NC(=O)[C@H](CO)NC(=O)[C@H](Cc1c[nH]c2ccccc12)NC(=O)[C@@H](CC(C)C)NC(=O)OCc1ccccc1 |  |  |  |  | inhibition [4]: 51%
CC(C)C[C@H](NC(=O)OCc1ccccc1)C(=O)N[C@@H](Cc1c[nH]c2ccccc12)C(=O)N[C@@H](CO)C(=O)N[C@@H](Cc1ccc(O)cc1)C(=O)N[C@H](CC(N)=O)C(=O)N[C@@H](CC(C)C)C(=O)N[C@@H](CCCNC(=N)N)C(=O)N1CCC[C@H]1C(=O)NCC(N)=O.Cl |  | 0 | >1 | 134 | inhibition [6]: 42%
CC(C)C[C@H](NC(=O)CNC(=O)[C@H](Cc1ccc(O)cc1)NC(=O)[C@H](CO)NC(=O)[C@H](Cc1c[nH]c2ccccc12)NC(=O)[C@@H]1CCCN1C=O)C(=O)N[C@@H](CCCNC(=N)N)C(=O)N1CCC[C@H]1C(=O)NCC(N)=O (HELM PEPTIDE1{[O=C[*:2]].P.W.S.Y.G.L.R.P.G.[am]}$$$$V2.0) | 53 |  |  |  | 
H-HWSYGLRPG-NH2 | 42 |  |  |  | 
CCNC(=O)[C@@H]1CCCN1C(=O)[C@H](CCCNC(=N)N)NC(=O)[C@H](CC(C)C)NC(=O)[C@@H](Cc1c[nH]c2ccccc12)NC(=O)[C@H](Cc1ccc(O)cc1)NC(=O)[C@H](CO)NC(=O)[C@H](Cc1c[nH]c2ccccc12)NC(=O)[C@H](CCC(N)=O)NC(=O)OCc1ccccc1.Cl |  | 20 | >1 | 3.9 | inhibition [6]: 100%
CC(C)C[C@H](NC(=O)[C@@H](CC(C)C)NC(=O)[C@H](Cc1ccc(O)cc1)NC(=O)[C@H](CO)NC(=O)[C@H](Cc1c[nH]c2ccccc12)NC(=O)[C@H](Cc1ccc(OCc2ccccc2)cc1)NC(=O)OCc1ccccc1)C(=O)N[C@@H](CCCNC(=N)N)C(=O)N1CCC[C@H]1C(=O)NCC(N)=O.Cl |  | 0 | >1 | 7 | inhibition [7]: 57%
CC(C)C[C@H](NC(=O)[C@@H](Cc1ccccc1)NC(=O)[C@H](Cc1ccc(O)cc1)NC(=O)[C@H](CO)NC(=O)[C@H](Cc1c[nH]c2ccccc12)NC(=O)[C@H](CCC(N)=O)NC(=O)OCc1ccccc1)C(=O)N[C@@H](CCCNC(=N)N)C(=O)N1CCC[C@H]1C(=O)NCC(N)=O |  |  |  | 22 | inhibition [8]: 83% and 93%
CC(C)C[C@H](NC(=O)[C@@H](Cc1c[nH]c2ccccc12)NC(=O)[C@H](Cc1ccc(O)cc1)NC(=O)[C@H](CO)NC(=O)[C@H](Cc1c[nH]c2ccccc12)NC(=O)[C@H](CCC(N)=O)NC(=O)OCc1ccccc1)C(=O)N[C@@H](CCCNC(=N)N)C(=O)N1CCC[C@H]1C(=O)NCC(N)=O.Cl |  | 0 | >1 | 8 | inhibition [8]: 87%
CC(C)C[C@H](NC(=O)CNC(=O)[C@H](Cc1ccc(O)cc1)NC(=O)[C@H](CO)NC(=O)[C@H](Cc1c[nH]c2ccccc12)NC(=O)[C@H](Cc1cnc[nH]1)NC(=O)OCc1ccccc1)C(=O)N[C@@H](CCCNC(=N)N)C(=O)N1CCC[C@H]1C(=O)NCC(N)=O (HELM PEPTIDE1{[O=C(OCc1ccccc1)[*:2]].H.W.S.Y.G.L.R.P.G.[am]}$$$$V2.0) | 58 |  |  |  | 
CC(=O)O.CCNC(=O)[C@@H]1CCCN1C(=O)[C@H](CCCNC(=N)N)NC(=O)[C@H](CC(C)C)NC(=O)[C@@H](Cc1ccc(OC)cc1)NC(=O)[C@H](Cc1ccc(O)cc1)NC(=O)[C@H](CO)NC(=O)[C@H](Cc1c[nH]c2ccccc12)NC(=O)[C@H](COCc1ccccc1)NC(=O)OCc1ccccc1 |  | 100 | 0.1 |  | inhibition [7]: 100%
CC(=O)O.CC(C)C[C@H](NC(=O)[C@@H](Cc1ccccc1)NC(=O)[C@H](Cc1ccc(O)cc1)NC(=O)[C@H](CO)NC(=O)[C@H](Cc1c[nH]c2ccccc12)NC(=O)[C@H](COCc1ccccc1)NC(=O)OCc1ccccc1)C(=O)N[C@@H](CCCNC(=N)N)C(=O)N1CCC[C@H]1C(=O)N(C)C |  | 40 | >3 | 5.9 | inhibition [7]: 100%
CCNC(=O)[C@@H]1CCCN1C(=O)[C@H](CCCNC(=N)N)NC(=O)[C@H](CC(C)C)NC(=O)CNC(=O)[C@H](Cc1ccc(O)cc1)NC(=O)[C@H](CO)NC(=O)[C@H](Cc1c[nH]c2ccccc12)NC(=O)[C@H](CCC(=O)NCc1ccccc1)NC(=O)OCc1ccccc1.Cl (Cbz-E(NHBn)WSYGLRP-NHEt) |  | 20 | >1 | 350 | inhibition [6]: 88%
CC(C)C[C@H](NC(=O)CNC(=O)[C@H](Cc1ccc(O)cc1)NC(=O)[C@H](CO)NC(=O)[C@H](Cc1c[nH]c2ccccc12)NC(=O)[C@H](Cc1ccc(OCc2ccccc2)cc1)NC(=O)OCc1ccccc1)C(=O)N[C@@H](CCCNC(=N)N)C(=O)N1CCC[C@H]1C(=O)NCC(N)=O.Cl (Cbz-Y(Bn)WSYGLRPG-NH2) |  | 20 | >1 |  | inhibition [4]: 74%
CCNC(=O)[C@@H]1CCCN1C(=O)[C@H](CCCNC(=N)N)NC(=O)[C@H](CC(C)C)NC(=O)[C@@H](Cc1ccccc1)NC(=O)[C@H](Cc1ccc(O)cc1)NC(=O)[C@H](CO)NC(=O)[C@H](Cc1c[nH]c2ccccc12)NC(=O)[C@H](CC(C)C)NC(=O)OCc1ccccc1.Cl |  | 0 | >1 | 3 | inhibition [7]: 100%
